The text below walks through data of ChEMBL document CHEMBL1138409, “Diaryl substituted pyrazoles as potent CCR2 receptor antagonists” (Bioorg Med Chem Lett, 2007).

The target of data set [1] is T1, C-C chemokine receptor type 2 (Homo sapiens, UniProt P41597). Nature of the data set: Displacement of 125I-hMCP1 from CCR2 expressed in human peripheral blood monocytes after 60 mins. The format is cell-based. A digest of the protocol: (§1)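 Primary human blood monocytes, which express CCR2 endogenously, were incubated with 125I-hMCP-1 (2200 Ci/mmol) and the unlabeled compound. Incubation was 60 min at room temperature in 50 mM Hepes, 5 mM MgCl2 and 1 mM CaCl2, pH 7.4. Bound label was collected by filtration through PEI-presoaked GF/B filters and washed with 25 mM Hepes pH 7.5 containing 500 mM NaCl. Filters were then dried and counted by scintillation. Values are the mean of at least two experiments.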
For orientation: Displacement assays read how much labelled ligand stays bound in the presence of the test substance.
Target sequence in this assay (P41597 whole entry): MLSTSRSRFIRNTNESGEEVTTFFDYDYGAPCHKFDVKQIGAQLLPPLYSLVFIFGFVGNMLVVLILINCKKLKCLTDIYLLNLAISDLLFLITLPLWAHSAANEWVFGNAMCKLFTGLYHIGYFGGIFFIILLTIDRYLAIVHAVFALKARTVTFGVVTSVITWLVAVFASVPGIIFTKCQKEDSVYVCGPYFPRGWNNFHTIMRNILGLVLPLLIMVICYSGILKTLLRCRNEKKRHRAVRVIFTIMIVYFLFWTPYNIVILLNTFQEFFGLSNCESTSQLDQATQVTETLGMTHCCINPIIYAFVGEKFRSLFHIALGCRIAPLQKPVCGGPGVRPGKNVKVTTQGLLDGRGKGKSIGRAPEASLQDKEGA

Data set [2] concerns the target T1, C-C chemokine receptor type 2. As to the kind of experiment: Displacement of 125I-hMCP1 from CCR2 expressed in human peripheral blood monocytes at 1 uM after 60 mins. In kind it is cell-based.
Target sequence in this assay (P41597 whole entry, looked up): as the sequence (P41597 whole entry) above
The target is the same in data set [3]. Nature of the data set: Antagonist activity against human CCR2 receptor assessed as inhibition of MCP1-induced migration of human peripheral blood monocytes at 300 nM. The format is functional. More on the design: scale not given: the % may be the effect or the level left.
Target sequence in this assay (P41597 whole entry, looked up): as the sequence (P41597 whole entry) above
Data set [4] shares this target. As to the kind of experiment: Displacement of 125I-hMCP1 from CCR2 expressed in human peripheral blood monocytes less than 10 uM after 60 mins. In kind it is cell-based. A digest of the protocol:
as §1
Target sequence in this assay (P41597 whole entry): as above

Data set [5] in a line: Clearance in Sprague-Dawley rat at 1 mg/kg, iv and 2 mg/kg, po. As to conditions: in vivo. In kind it is ADME, organism-based.
Data set [6] can be described thus: Oral bioavailability in Sprague-Dawley rat at 2 mg/kg. In kind it is ADME, organism-based. As to conditions: in vivo.
Data set [7] in a line: Half life in Sprague-Dawley rat. In kind it is ADME, organism-based. As to conditions: in vivo.
Data set [8] can be described thus: Volume of distribution in Sprague-Dawley rat. The format is ADME, organism-based. Particulars: in vivo.
In data set [9] the target is C-C chemokine receptor type 5 (Homo sapiens, UniProt P51681). Nature of the data set: Inhibition of CCR5.
Chain of C-C chemokine receptor type 5 (P51681 whole entry): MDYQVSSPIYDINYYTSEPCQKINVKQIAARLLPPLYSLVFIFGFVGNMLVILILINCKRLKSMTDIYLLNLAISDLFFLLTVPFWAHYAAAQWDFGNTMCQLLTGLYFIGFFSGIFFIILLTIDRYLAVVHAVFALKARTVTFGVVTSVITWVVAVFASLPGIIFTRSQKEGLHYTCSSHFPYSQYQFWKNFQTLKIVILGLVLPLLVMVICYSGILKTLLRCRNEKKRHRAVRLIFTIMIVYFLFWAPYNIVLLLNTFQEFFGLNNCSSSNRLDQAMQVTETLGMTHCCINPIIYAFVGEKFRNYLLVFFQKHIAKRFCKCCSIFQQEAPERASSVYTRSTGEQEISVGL
Data set [10] concerns the target T1, C-C chemokine receptor type 2. As to the kind of experiment: Displacement of 125I-hMCP1 from CCR2 expressed in human peripheral blood monocytes at 10 uM after 60 mins. In kind it is cell-based.
Target sequence in this assay (P41597 whole entry, looked up): as the sequence (P41597 whole entry) above

The source made the active and inactive calls. No cut-off for these calls is given here.

Usually IC50 stands for the midpoint of a concentration-inhibition curve. `CCN(CC)CCCCNC(=O)CCCc1cc(-c2cc(Cl)cc(Cl)c2)nn1-c1ccc2ccccc2c1`: the IC50 in [1] is 1.23 µM.
The same measure, in the same setting: the value for `COC(=O)[C@H](CCCNC(=N)N)NC(=O)CCCOc1cc(-c2cc(Cl)cc(Cl)c2)nn1-c1ccc2ccccc2c1` was 7.6 µM.
Take `O=C(CCCc1cc(-c2cc(Cl)cc(Cl)c2)nn1-c1ccc2ccccc2c1)NCCCc1ccncc1`: the IC50 in [1] was found to be 1.12 µM.
Take `CCN(CC)CCCC(C)NC(=O)CCCc1cc(-c2cc(C(F)(F)F)cc(C(F)(F)F)c2)nn1-c1ccc2ccccc2c1` (centres undefined): in data set [1], the IC50 stood at 0.634 µM.
`CCCCC(CCCN(CC)CC)NC(=O)CCOc1cc(-c2cc(Cl)cc(Cl)c2)nn1-c1ccc2ccccc2c1` (centres undefined): the Activity in data set [2] was determined as 52%.
Take `CCN(CC)CCCC(C)NC(=O)CCCc1cc(-c2cccc(Cl)c2)nn1-c1ccc2ccccc2c1` (centres undefined): the IC50 in data set [1] was found to be 0.168 µM. Further, in data set [3], the Activity was 57%.
In the case of `CCC(C)CC(CCCN(CC)CC)NC(=O)CCOc1cc(-c2cc(Cl)cc(Cl)c2)nn1-c1ccc2ccccc2c1` (centres undefined), the IC50 in data set [1] was 0.107 µM.
For the molecule `CCN(CC)CCCC(CC(C)C)NC(=O)CCOc1cc(-c2cc(Cl)cc(Cl)c2)nn1-c1ccc2ccccc2c1` (centres undefined), the IC50 in [1] came out at 0.074 µM.
For the molecule `CCN(CC)CCCC(C)NC(=O)CCCc1cc(-c2cccc(OC)c2)nn1-c1ccc2ccccc2c1` (centres undefined), the concentration for half-maximal inhibition (IC50) in [1] worked out at 2.39 µM.
`COC(=O)[C@H](CCCNC(=N)N)NC(=O)CC(=O)Nc1cc(-c2cc(Cl)cc(Cl)c2)nn1-c1ccc2ccccc2c1`: the IC50 result in [4] is “Not Active”.
With `CCN(CC)CCCC(C)NC(=O)CCNc1cc(-c2cc(Cl)cc(Cl)c2)nn1-c1ccc2ccccc2c1` (centres undefined), in data set [1], the half-inhibitory concentration (IC50) was determined as 0.03 µM.
Consider `CCN(CC)CCCC(C)NC(=O)CCOc1cc(-c2cc(Cl)cc(Cl)c2)nn1-c1ccc2ccccc2c1` (centres undefined), for which the IC50 in data set [1] stood at 0.066 µM.
Broadly, the bioavailability is dose-corrected exposure relative to a reference, in per cent. Usually half-life stands for the time in which the quantity being followed falls by half. By Vd is commonly meant a proportionality between amount in the body and measured concentration, not a real space. `CCN(CC)CCCC(C)NC(=O)CCCc1cc(-c2cc(Cl)cc(Cl)c2)nn1-c1ccc2ccccc2c1` (centres undefined): the clearance in [5] turned out to be 28.1 mL/min/kg. Further, the IC50 in [1] stood at 0.108 µM; in data set [9] it was 0.22 µM. This molecule had a bioavailability in data set [6] of 5%. The half-life in data set [7] is 6.52 h. The molecule also registered a Vd in [8] of 13 L/kg.
Molecule `CCN(CC)CCCC(C)NC(=O)CCCc1cc(-c2ccccc2Cl)nn1-c1ccc2ccccc2c1` (centres undefined) returned an Activity in data set [10] of 69%.
`COC(=O)[C@H](CCCNC(=N)N)NC(=O)CCOc1cc(-c2cc(Cl)cc(Cl)c2)nn1-c1ccc2ccccc2c1`: the IC50 in [1] came out at 0.062 µM.
In data set [10], `CCN(CC)CCCC(C)NC(=O)CCCc1cc(-c2cc(Cl)cc(Cl)c2)nn1-c1ccccc1` (centres undefined) yielded an Activity of 69%.
`CCN(CC)CCCC(C)NC(=O)CCCc1cc(-c2cccc(F)c2)nn1-c1ccc2ccccc2c1` (centres undefined): in data set [1], the IC50 was found to be 0.522 µM.
As for `CCN(CC)CCCC(NC(=O)CCOc1cc(-c2cc(Cl)cc(Cl)c2)nn1-c1ccc2ccccc2c1)C(C)C` (centres undefined), the IC50 in data set [1] stood at 0.006 µM; in [9], 1.61 µM.
In the case of `COC(=O)[C@H](Cc1c[nH]cn1)NC(=O)CCCc1cc(-c2cc(Cl)cc(Cl)c2)nn1-c1ccc2ccccc2c1`, the IC50 in [1] came out at 2.84 µM.
Still for that read-out and setting: in the case of `COC(=O)[C@H](CCCNC(=N)N)NC(=O)CCNc1cc(-c2cc(Cl)cc(Cl)c2)nn1-c1ccc2ccccc2c1` it was 0.043 µM; in that of `CCCC(CCCN(CC)CC)NC(=O)CCOc1cc(-c2cc(Cl)cc(Cl)c2)nn1-c1ccc2ccccc2c1` (centres undefined), 0.044 µM.
For the molecule `CCN(CC)CCCC(C)NC(=O)CCCc1cc(-c2cccc(C(F)(F)F)c2)nn1-c1ccc2ccccc2c1` (centres undefined), the IC50 in data set [1] amounted to 0.207 µM.
Turning to `COC(=O)[C@H](CCCNC(=N)N)NCCCCc1cc(-c2cc(Cl)cc(Cl)c2)nn1-c1ccc2ccccc2c1`, in [4], the IC50 result is on record as “Not Active”.
In [5], `COC(=O)[C@H](CCCNC(=N)N)NC(=O)CCCc1cc(-c2cc(Cl)cc(Cl)c2)nn1-c1ccc2ccccc2c1` returned a clearance of 8.3 mL/min/kg. For the same molecule, the IC50 in data set [1] turned out to be 0.221 µM; in [9] it was 0.063 µM. Moreover, the bioavailability in data set [6] was found to be 0%. This molecule also had a half-life in data set [7] of 2.49 h. In addition, in data set [8], the Vd turned out to be 0.98 L/kg.
Turning to `O=C(CCCc1cc(-c2cc(Cl)cc(Cl)c2)nn1-c1ccc2ccccc2c1)NCCCc1ccc2c(n1)NCCC2`, the IC50 in [1] was determined as 9.33 µM.
On the same count and under the same terms, the value for `CN(C)CCCCNC(=O)CCCc1cc(-c2cc(Cl)cc(Cl)c2)nn1-c1ccc2ccccc2c1` was 1.8 µM; that for `CCC(CCCN(CC)CC)NC(=O)CCOc1cc(-c2cc(Cl)cc(Cl)c2)nn1-c1ccc2ccccc2c1` (centres undefined) was 0.009 µM.
The molecule `CCN(CC)CCCC(C)NC(=O)CCCc1cc(-c2cc(Cl)cc(Cl)c2)nn1-c1cc(C(F)(F)F)cc(C(F)(F)F)c1` (centres undefined) showed an IC50 in data set [1] of 6.47 µM.
On to `COC(=O)[C@H](CCCNC(=N)N)NC(=O)c1cccc(-c2cc(-c3cc(Cl)cc(Cl)c3)nn2-c2ccc3ccccc3c2)c1`, for which the IC50 result in data set [4] is recorded as “Not Active”.
`CCN(CC)CCCC(C)NC(=O)CCCc1cc(-c2ccc(Cl)cc2)nn1-c1ccc2ccccc2c1` (centres undefined): the half-inhibitory concentration (IC50) in data set [1] came to 0.442 µM. The result in data set [3] was inactive.
Regarding `COC(=O)[C@H](CCCN=C(N)N)NC(=O)CCc1cc(-c2cc(Cl)cc(Cl)c2)nn1-c1ccc2ccccc2c1`, the IC50 in data set [1] was found to be 4.74 µM.
